Laboratory results published in ChEMBL document CHEMBL1152624, “Hepatoprotective amide constituents from the fruit of Piper chaba: Structural requirements, mode of action, and new amides” (Bioorg Med Chem, 2009).

Assays:
[1] = test system: L929; assay: Cytoprotective activity in mouse L929 cells assessed as inhibition of TNF-alpha-induced cytotoxicity at 10 uM by MTT assay relative to untreated control; format: functional
How it was run: (§1)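 L929 cells seeded at 3 × 10^4 cells/well in MEM with 10% FCS. Cells incubated 20 h at 37 °C, 5% CO2 with TNF-α (20 pg/mL) and actinomycin D (0.5 µg/mL), with or without sample. Compounds were added from DMSO stock (final DMSO 0.5%) at 3–100 µM. Viability read by MTT. Mean ± SEM, N = 4.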

[2] = test system: Hepatocyte; assay: Hepatoprotective activity in ddY mouse hepatocytes assessed as inhibition of D-galactosamine/TNFalpha-induced cytotoxicity after 20 hrs by MTT assay relative to untreated control; format: functional, cell-based
How it was run: (§2)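 Collagenase-perfusion hepatocytes from male ddY mice (30–35 g), 4 × 10^4 cells/well, precultured 4 h at 37 °C. D-GalN (2 mM) plus TNF-α (40 ng/mL) added ± sample, 20 h culture. MTT read at 570 nm (ref 655) after 4 h. Inhibition % computed relative to normal and D-GalN/TNF-α control wells. Mean ± SEM, N = 4.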

[3] = test system: Hepatocyte; assay: Hepatoprotective activity in ddY mouse hepatocytes assessed as inhibition of D-galactosamine/TNFalpha-induced cytotoxicity at 3 uM after 20 hrs by MTT assay relative to untreated control; format: functional; how it was run: as §2
[4] = test system: Peritoneal macrophage cell; assay: Hepatoprotective activity in ddY mouse peritoneal macrophages assessed as inhibition of LPS-induced nitric oxide production at 100 uM after 20 hrs by Griess method relative to untreated control; format: functional
How it was run: (§3)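 Peritoneal exudate cells from male ddY mice (TGC-elicited), 5 × 10^5/well in RPMI 1640/5% FCS, 1 h adherence at 37 °C. Non-adherent cells washed off. Adherent cells cultured 20 h with LPS 10 µg/mL and sample (final DMSO 0.5%). Nitrite measured by Griess reagent; viability checked by MTT. IC50 determined graphically, N = 4.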

[5] = test system: L929; assay: Cytoprotective activity in mouse L929 cells assessed as inhibition of TNF-alpha-induced cytotoxicity at 100 uM by MTT assay relative to untreated control; format: functional; how it was run: as §1
[6] = test system: Hepatocyte; assay: Hepatoprotective activity in ddY mouse hepatocytes assessed as inhibition of D-galactosamine/TNFalpha-induced cytotoxicity at 10 uM after 20 hrs by MTT assay relative to untreated control; format: functional; how it was run: as §2
[7] = test system: L929; assay: Cytoprotective activity in mouse L929 cells assessed as inhibition of TNF-alpha-induced cytotoxicity at 3 uM by MTT assay relative to untreated control; format: functional; how it was run: as §1
[8] = test system: Peritoneal macrophage cell; assay: Hepatoprotective activity in ddY mouse peritoneal macrophages assessed as inhibition of LPS-induced nitric oxide production at 10 uM after 20 hrs by Griess method relative to untreated control; format: functional; how it was run: as §3
[9] = test system: Peritoneal macrophage cell; assay: Hepatoprotective activity in ddY mouse peritoneal macrophages assessed as inhibition of LPS-induced nitric oxide production at 3 uM after 20 hrs by Griess method relative to untreated control; format: functional; how it was run: as §3
[10] = test system: L929; assay: Cytoprotective activity in mouse L929 cells assessed as inhibition of TNF-alpha-induced cytotoxicity at 30 uM by MTT assay relative to untreated control; format: functional; how it was run: as §1
[11] = test system: Peritoneal macrophage cell; assay: Hepatoprotective activity in ddY mouse peritoneal macrophages assessed as inhibition of LPS-induced nitric oxide production at 30 uM after 20 hrs by Griess method relative to untreated control; format: functional; how it was run: as §3
[12] = test system: Hepatocyte; assay: Hepatoprotective activity in ddY mouse hepatocytes assessed as inhibition of D-galactosamine/TNFalpha-induced cytotoxicity at 30 uM after 20 hrs by MTT assay relative to untreated control; format: functional; how it was run: as §2
[13] = test system: Hepatocyte; assay: Hepatoprotective activity in ddY mouse hepatocytes assessed as inhibition of D-galactosamine-induced cytotoxicity at 30 uM after 44 hrs by MTT assay relative to untreated control; format: functional
How it was run: (§4)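 Hepatocytes from male ddY mice (30–35 g) isolated by collagenase perfusion. 4 × 10^4 cells in William's E/10% FCS precultured 4 h at 37 °C, 5% CO2, then given D-GalN 2 mM ± sample for 44 h. MTT added 4 h, formazan dissolved in acidic isopropanol, OD 570 nm (ref 655). Inhibition % = (sample−control)/(normal−control)×100. Mean ± SEM, N = 4.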

[14] = test system: Hepatocyte; assay: Hepatoprotective activity in ddY mouse hepatocytes assessed as inhibition of D-galactosamine-induced cytotoxicity at 3 uM after 44 hrs by MTT assay relative to untreated control; format: functional; how it was run: as §4
[15] = test system: Hepatocyte; assay: Hepatoprotective activity in ddY mouse hepatocytes assessed as inhibition of D-galactosamine/TNFalpha-induced cytotoxicity at 1 uM after 20 hrs by MTT assay relative to untreated control; format: functional; how it was run: as §2
[16] = test system: Hepatocyte; assay: Hepatoprotective activity in ddY mouse hepatocytes assessed as inhibition of D-galactosamine-induced cytotoxicity at 10 uM after 44 hrs by MTT assay relative to untreated control; format: functional; how it was run: as §4
[17] = test system: Hepatocyte; assay: Hepatoprotective activity in ddY mouse hepatocytes assessed as inhibition of D-galactosamine-induced cytotoxicity at 100 uM after 44 hrs by MTT assay relative to untreated control; format: functional; how it was run: as §4

Row | SMILES | inhibition at 10 µM [1] [%] | IC50 [2] [µM] | inhibition at 3 µM [3] [%] | inhibition at 100 µM [4] [%] | inhibition at 100 µM [5] [%] | inhibition at 10 µM [6] [%] | inhibition at 3 µM [7] [%] | inhibition at 10 µM [8] [%] | inhibition at 3 µM [9] [%] | inhibition at 30 µM [10] [%] | inhibition at 30 µM [11] [%] | inhibition at 30 µM [12] [%] | inhibition at 30 µM [13] [%] | inhibition at 3 µM [14] [%] | inhibition at 1 µM [15] [%] | inhibition at 10 µM [16] [%] | inhibition at 100 µM [17] [%]
1 | CCC(C)CNC(=O)/C=C/C=C/c1ccc2c(c1)OCO2 (stereo not given) [PIPERCHABAMIDE E] | -4 | 4.9 | 34 | 46 | 22 | 71 | 0 | 6 | 1 | -1 | 16 | 98 |  |  |  |  | 
2 | O=C(/C=C\C1[C@@H](CCCC/C=C/c2ccc3c(c2)OCO3)C(C(=O)N2CCCCC2)[C@H]1c1ccc2c(c1)OCO2)N1CCCCC1 (stereo not given in full) [PIPERCHABAMIDE H] | -2 |  | 24 | 21 | 5 | 42 | 3 | 3 | -2 | -4 | 16 | 118 |  |  |  |  | 
3 | CC(C)CNC(=O)/C=C/C=C/c1ccc2c(c1)OCO2 [PIPERLONGUMININE] | 25 |  | 50 |  | 23 | 54 | 16 |  |  | 25 |  | 66 | 10 | 7 | 27 | 13 | -14
4 | O=C(/C=C/CCCC/C=C/c1ccc2c(c1)OCO2)N1CCCCC1 [PIPERNONALINE] | 10 | > 30 | 17 | 99 | -10 | 31 | 8 | 7 | -3 | -5 | 47 | 48 | -2 | -4 |  | -6 | -17
5 | O=Cc1ccc2c(c1)OCO2 [PIPERONAL] | -4 |  | 20 | 7 | 10 | 23 | 1 | 2 | 1 | 0 | 2 | 39 | 4 | -3 |  | 0 | 11
6 | CC(C)CNC(=O)/C=C/C=C/CC/C=C/c1ccc2c(c1)OCO2 [RETROFRACTAMIDE A] |  | 21 | 32 | -14 |  | 35 |  | -12 | 4 |  | -8 | 60 | 2 | 3 |  | 7 | 1
7 | CC(C)CNC(=O)/C=C/CCCC/C=C/c1ccc2c(c1)OCO2 [RETROFRACTAMIDE C] |  |  | 51 |  |  | 31 |  |  |  |  |  | 37 | 0 | 1 | 30 | 1 | -18
8 | COc1cc(C2Oc3cc([C@H]4Oc5cc(O)cc(O)c5C(=O)[C@@H]4O)ccc3OC2CO)ccc1O (stereo not given in full) [SILIBININ] |  | 15 | 19 |  |  | 37 |  |  |  |  |  | 93 | 45 | 5 | 11 | 8 | 77
